In ChEMBL document CHEMBL3352534, “A prodrug strategy for the oral delivery of a poorly soluble HCV NS5B thumb pocket 1 polymerase inhibitor using self-emulsifying drug delivery systems (SEDDS)” (Bioorg Med Chem Lett, 2015):
In brackets after ≈: the same amount, converted by molar mass.

Assays:
Rattus norvegicus [1] = experiment: AUC in rat assessed as (E)-3-(4-(1-(2-(5-chloropyrimidin-2-yl)-3-cyclopentyl-1-methyl-1H-indole-6-carboxamido)cyclobutanecarboxamido)-2-ethoxyphenyl)acrylic acid at 10 mg/kg, po using 10.6% PEG400, 5.4% Cremophor EL, 2.6% Labrasol, 1.4% Capmul MCM in water (80%) vehicle; type: ADME, organism-based, Plasma; parameters: dose 10 mg/kg, route oral; details: in vivo
Procedure, shortened: (§1)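 Fasted rats were given a single 10 mg/kg oral dose, with n = 3 per dose and route. Plasma was extracted by solid-phase extraction. Analysis used HPLC with diode-array UV (200–400 nm, peak height at best S/N) or LC/MS. Calibration standards were made in blank plasma, with LOQ 7–14 ng/mL. Parameters came from noncompartmental analysis.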

[2] = Permeability across human Caco2 cells; type: ADME, cell-based; details: Caco-2
Rattus norvegicus [3] = experiment: Cmax in rat plasma assessed as (E)-3-(4-(1-(2-(5-chloropyrimidin-2-yl)-3-cyclopentyl-1-methyl-1H-indole-6-carboxamido)cyclobutanecarboxamido)-2-ethoxyphenyl)acrylic acid at 10 mg/kg, po using 0.5% Methyl cellulose, 0.3% Tween-80, 1% N-methylpyrrolidone in water vehicle; type: ADME, organism-based; parameters: dose 10 mg/kg, route oral; details: in vivo; procedure, shortened: as §1
Rattus norvegicus [4] = experiment: AUC in rat plasma assessed as (E)-3-(4-(1-(2-(5-chloropyrimidin-2-yl)-3-cyclopentyl-1-methyl-1H-indole-6-carboxamido)cyclobutanecarboxamido)-2-ethoxyphenyl)acrylic acid at 10 mg/kg, po using 0.5% Methyl cellulose, 0.3% Tween-80, 1% N-methylpyrrolidone in water vehicle; type: ADME, organism-based; parameters: dose 10 mg/kg, route oral; details: in vivo; procedure, shortened: as §1
Rattus norvegicus [5] = experiment: Cmax in rat plasma assessed as (E)-3-(4-(1-(2-(5-chloropyrimidin-2-yl)-3-cyclopentyl-1-methyl-1H-indole-6-carboxamido)cyclobutanecarboxamido)-2-ethoxyphenyl)acrylic acid at 10 mg/kg, po using 10.6% PEG400, 5.4% Cremophor EL, 2.6% Labrasol, 1.4% Capmul MCM in water (80%) vehicle; type: ADME, organism-based; parameters: dose 10 mg/kg, route oral; details: in vivo; procedure, shortened: as §1
Rattus norvegicus [6] = experiment: AUC in rat plasma assessed as (E)-3-(4-(1-(2-(5-chloropyrimidin-2-yl)-3-cyclopentyl-1-methyl-1H-indole-6-carboxamido)cyclobutanecarboxamido)-2-ethoxyphenyl)acrylic acid at 10 mg/kg, po using 10.6% PEG400, 5.4% Cremophor EL, 2.6% Labrasol, 1.4% Capmul MCM in water (80%) vehicle; type: ADME, organism-based; parameters: dose 10 mg/kg, route oral; details: in vivo; procedure, shortened: as §1
Rattus norvegicus [7] = experiment: AUC in rat assessed as (E)-3-(4-(1-(2-(5-chloropyrimidin-2-yl)-3-cyclopentyl-1-methyl-1H-indole-6-carboxamido)cyclobutanecarboxamido)-2-ethoxyphenyl)acrylic acid at 2 mg/kg, iv; type: ADME, organism-based, Plasma; parameters: dose 2 mg/kg, route intravenous; details: in vivo
Procedure, shortened: (§2)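 Overnight-fasted rats received 2 mg/kg IV in 70% PEG400:30% water, n = 3. Plasma parent drug was quantified after solid-phase extraction by HPLC-UV or LC/MS against blank-plasma calibration standards (LOQ 7–14 ng/mL). Noncompartmental analysis gave the PK parameters.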

Rattus norvegicus [8] = experiment: Mean residence time in rat assessed as (E)-3-(4-(1-(2-(5-chloropyrimidin-2-yl)-3-cyclopentyl-1-methyl-1H-indole-6-carboxamido)cyclobutanecarboxamido)-2-ethoxyphenyl)acrylic acid at 2 mg/kg, iv; type: ADME, organism-based; parameters: dose 2 mg/kg, route intravenous; details: in vivo; procedure, shortened: as §2
Rhesus monkey [9] = experiment: AUC in monkey assessed as (E)-3-(4-(1-(2-(5-chloropyrimidin-2-yl)-3-cyclopentyl-1-methyl-1H-indole-6-carboxamido)cyclobutanecarboxamido)-2-ethoxyphenyl)acrylic acid at 10 mg/kg using 10.6% PEG400, 5.4% Cremophor EL, 2.6% Labrasol, 1.4% Capmul MCM in water (80%) vehicle; type: ADME, organism-based, Macaca mulatta, Plasma; parameters: dose 10 mg/kg; details: in vivo
Canis familiaris [10] = experiment: AUC in dog assessed as (E)-3-(4-(1-(2-(5-chloropyrimidin-2-yl)-3-cyclopentyl-1-methyl-1H-indole-6-carboxamido)cyclobutanecarboxamido)-2-ethoxyphenyl)acrylic acid at 10 mg/kg using 10.6% PEG400, 5.4% Cremophor EL, 2.6% Labrasol, 1.4% Capmul MCM in water (80%) vehicle; type: ADME, organism-based, Canis lupus familiaris, Plasma; parameters: dose 10 mg/kg; details: in vivo
Rattus norvegicus [11] = experiment: Total clearance in rat assessed as (E)-3-(4-(1-(2-(5-chloropyrimidin-2-yl)-3-cyclopentyl-1-methyl-1H-indole-6-carboxamido)cyclobutanecarboxamido)-2-ethoxyphenyl)acrylic acid at 2 mg/kg, iv; details: in vivo
Plasma [12] = experiment: Prodrug conversion in human plasma assessed as half life
Plasma [13] = experiment: Prodrug conversion in rat plasma assessed as half life; type: ADME, cell-free
Procedure, shortened: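 Rat plasma (from centrifuged whole blood) was incubated with 2 µM compound at 37 °C. Samples were quenched 1:3 with acetonitrile/methanol 1:1, centrifuged and analysed by HPLC-PDA. Half-life was taken as 0.693/first-order rate of loss of the starting compound.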

[14] = Prodrug conversion in simulated gastric fluid assessed as half life; type: ADME; details: simulated gi fluid
Procedure, shortened: (§3)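 Incubations used 2 µM compound at 37 °C in either SGF (0.2% NaCl/HCl, pH 1.2, pepsin 3.2 mg/mL) or SIF (KH2PO4/NaOH, pH 7.5, pancreatin 10 mg/mL). Samples were quenched 1:2 with acetonitrile/methanol 1:1 and analysed by HPLC. t1/2 = 0.693/first-order disappearance rate.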

Intestine = experiment: Prodrug conversion in rat intestinal microsomes assessed as half life
[15] = Prodrug conversion in simulated intestinal fluid assessed as half life; type: ADME; details: simulated gi fluid; procedure, shortened: as §3
Liver microsome [16] = experiment: Prodrug conversion in rat liver microsomes assessed as half life
[17] = Prodrug conversion in human intestinal microsomes assessed as half life
Liver microsome [18] = experiment: Prodrug conversion in human liver microsomes assessed as half life
[19] = (§4) Cmax in rat plasma at 10 mg/kg, po using 0.5% Methyl cellulose, 0.3% Tween-80, 1% N-methylpyrrolidone in water vehicle; type: ADME, organism-based; parameters: dose 10 mg/kg, route oral; details: plasma; procedure, shortened: as §1
[20] = (§5) AUC in rat plasma at 10 mg/kg, po using 0.5% Methyl cellulose, 0.3% Tween-80, 1% N-methylpyrrolidone in water vehicle; type: ADME, organism-based; parameters: dose 10 mg/kg, route oral; details: plasma; procedure, shortened: as §1
[21] = Cmax in rat plasma at 10 mg/kg, po using 10.6% PEG400, 5.4% Cremophor EL, 2.6% Labrasol, 1.4% Capmul MCM in water (80%) vehicle; type: ADME, organism-based; parameters: dose 10 mg/kg, route oral; details: plasma; procedure, shortened: as §1
[22] = (§6) AUC in rat plasma at 10 mg/kg, po using 10.6% PEG400, 5.4% Cremophor EL, 2.6% Labrasol, 1.4% Capmul MCM in water (80%) vehicle; type: ADME, organism-based; parameters: dose 10 mg/kg, route oral; details: plasma; procedure, shortened: as §1
Rattus norvegicus [23] = experiment: as §4; type: ADME, organism-based; parameters: dose 10 mg/kg, route oral; details: in vivo, BLD = below limit of detection; procedure, shortened: as §1
Rattus norvegicus [24] = experiment: as §5; type: ADME, organism-based; parameters: dose 10 mg/kg, route oral; details: in vivo, BLD = below limit of detection; procedure, shortened: as §1
[25] = Solubility of the compound at pH 6.8; type: physicochemical; details: buffer
Rattus norvegicus [26] = experiment: Oral bioavailability in rat assessed as (E)-3-(4-(1-(2-(5-chloropyrimidin-2-yl)-3-cyclopentyl-1-methyl-1H-indole-6-carboxamido)cyclobutanecarboxamido)-2-ethoxyphenyl)acrylic acid at 10 mg/kg using 10.6% PEG400, 5.4% Cremophor EL, 2.6% Labrasol, 1.4% Capmul MCM in water (80%) vehicle; type: ADME, organism-based; details: in vivo
Rhesus monkey [27] = experiment: Oral bioavailability in monkey assessed as (E)-3-(4-(1-(2-(5-chloropyrimidin-2-yl)-3-cyclopentyl-1-methyl-1H-indole-6-carboxamido)cyclobutanecarboxamido)-2-ethoxyphenyl)acrylic acid at 10 mg/kg using 10.6% PEG400, 5.4% Cremophor EL, 2.6% Labrasol, 1.4% Capmul MCM in water (80%) vehicle; type: ADME, organism-based, Macaca mulatta; details: in vivo
Canis familiaris [28] = experiment: Oral bioavailability in dog assessed as (E)-3-(4-(1-(2-(5-chloropyrimidin-2-yl)-3-cyclopentyl-1-methyl-1H-indole-6-carboxamido)cyclobutanecarboxamido)-2-ethoxyphenyl)acrylic acid at 10 mg/kg using 10.6% PEG400, 5.4% Cremophor EL, 2.6% Labrasol, 1.4% Capmul MCM in water (80%) vehicle; type: ADME, organism-based, Canis lupus familiaris; details: in vivo
[29] = AUC in dog at 10 mg/kg, po using 10.6% PEG400, 5.4% Cremophor EL, 2.6% Labrasol, 1.4% Capmul MCM in water (80%) vehicle; type: ADME, organism-based, Canis lupus familiaris; parameters: dose 10 mg/kg, route oral; details: plasma
[30] = Prodrug solubility in capmul; type: ADME
[31] = Prodrug solubility in solutol; type: ADME
[32] = Prodrug solubility in Labrasol; type: ADME
[33] = Prodrug solubility in PEG400; type: ADME
Rattus norvegicus [34] = experiment: as §6; type: ADME, organism-based; parameters: dose 10 mg/kg, route oral; details: in vivo, BLD = below limit of detection; procedure, shortened: as §1
Rattus norvegicus [35] = experiment: Half life in rat assessed as (E)-3-(4-(1-(2-(5-chloropyrimidin-2-yl)-3-cyclopentyl-1-methyl-1H-indole-6-carboxamido)cyclobutanecarboxamido)-2-ethoxyphenyl)acrylic acid at 2 mg/kg, iv; type: ADME, organism-based; parameters: dose 2 mg/kg, route intravenous; details: in vivo; procedure, shortened: as §2
Rattus norvegicus [36] = experiment: Volume of distribution at steady state in rat assessed as (E)-3-(4-(1-(2-(5-chloropyrimidin-2-yl)-3-cyclopentyl-1-methyl-1H-indole-6-carboxamido)cyclobutanecarboxamido)-2-ethoxyphenyl)acrylic acid at 2 mg/kg, iv; type: ADME, organism-based; parameters: dose 2 mg/kg, route intravenous; details: in vivo; procedure, shortened: as §2

SMILES	Cmax (Rattus norvegicus [3])	AUC (Rattus norvegicus [4])	Cmax (Rattus norvegicus [5])	AUC (Rattus norvegicus [6])	AUC (Rattus norvegicus [7])	MRT (Rattus norvegicus [8])	AUC (Rhesus monkey [9])	AUC (Canis familiaris [10])	t1/2 (Plasma [13])	t1/2 [14]	t1/2 (Intestine)	t1/2 (Liver microsome [16])	t1/2 [17]	t1/2 (Liver microsome [18])	Cmax [19]	AUC [20]	Cmax [21]	solubility [25]	other results
CCOc1cc(NC(=O)C2(NC(=O)c3ccc4c(C5CCCC5)c(-c5ncc(Cl)cn5)n(C)c4c3)CCC2)ccc1/C=C/C(=O)O	7400 nM	25.5 µM·h	2100 nM	7.5 µM·h	20.1 µM·h	2.5 h	53 µM·h	76 µM·h	–	–	–	–	–	–	–	–	–	–	AUC (Rattus norvegicus [1]): 19.3 µM·h; Papp [2]: 13 ×10⁻⁶ cm/s; CL (Rattus norvegicus [11]): 2.6 mL/min/kg
CCOc1cc(NC(=O)C2(NC(=O)c3ccc4c(C5CCCC5)c(-c5ncc(Cl)cn5)n(C)c4c3)CCC2)ccc1/C=C/C(=O)OC	510 nM	5.7 µM·h	5200 nM	30.7 µM·h	–	–	–	–	> 5 h	2.5 h	1.82 h	1.63 h	9.07 h	12.7 h	10 nM	0.07 µM·h	840 nM	–	t1/2 (Plasma [12]): > 5 h; t1/2 [15]: 6.87 h; AUC [22]: 2.6 µM·h
CCOc1cc(NC(=O)C2(NC(=O)c3ccc4c(C5CCCC5)c(-c5ncc(Cl)cn5)n(C)c4c3)CCC2)ccc1/C=C/C(=O)OCOP(=O)(O)OC(C)(C)C	80 nM	0.49 µM·h	–	–	–	–	–	–	–	–	–	0.13 h	–	1.48 h	–	–	–	0.781 mg/mL (≈ 0.966 mM)	Cmax (Rattus norvegicus [23]): BLD; AUC (Rattus norvegicus [24]): BLD
CCOc1cc(NC(=O)C2(NC(=O)c3ccc4c(C5CCCC5)c(-c5ncc(Cl)cn5)n(C)c4c3)CCC2)ccc1/C=C/C(=O)OCC(=O)N(C)C	–	–	9200 nM	38.5 µM·h	10.5 µM·h	2.8 h	26 µM·h	11.5 µM·h	1.43 h	–	–	–	–	–	–	–	20 nM	–	F (Rattus norvegicus [26]): 38%; F (Rhesus monkey [27]): 35%; F (Canis familiaris [28]): 4%; AUC [29]: 0.69 µM·h; solubility [30]: > 100 mg/mL; solubility [31]: > 200 mg/mL; solubility [32]: > 200 mg/mL; solubility [33]: > 200 mg/mL; AUC (Rattus norvegicus [34]): BLD; t1/2 (Rattus norvegicus [35]): 2.1 h; Vdss (Rattus norvegicus [36]): 0.73 L/kg
CCOc1cc(NC(=O)C2(NC(=O)c3ccc4c(C5CCCC5)c(-c5ncc(Cl)cn5)n(C)c4c3)CCC2)ccc1/C=C/C(=O)OCOP(=O)(O)O	4200 nM	14.5 µM·h	–	–	–	–	–	–	–	1.3 h	0.083 h	0.15 h	0.467 h	0.167 h	50 nM	0.09 µM·h	–	0.14 mg/mL (≈ 0.186 mM)	–
